The list is not random: actives were taken first. Their share in the collection is about 1.6%.
PG9 binder = binds the HIV-1 gp120 antibody PG9; TR-FRET gp120-PG9 antibody binding; inhibition, % at 6.7 µM; 360,000 compounds, 0.43% hits; AID 624416; in the data active = inhibition above about 8.5%
NR2E3 ag-1 = activates human photoreceptor nuclear receptor NR2E3; Q9Y5X4; GST-NR2E3/biotin-RetCOR TR-FRET, 1536-well; inhibition of corepressor binding, % at 4.78 µM; 320,000 compounds, 0.12% hits;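 active = percent inhibition above the cutoff of mean plus 3 SD of all tested compounds, set per screening campaign, cut at about 20% in these data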;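 also: 0% = DMSO wells and 100% = biotin wells as full block of FRET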
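Material: NR2E3–RetCOR corepressor complex / Amount: 1.35 nM GST-NR2E3 / Medium: Tris pH 7.5 / Compound: single nominal compound dose of 4.8 µM / Incubation: 5 h at 4 °C / Technique: TR-FRET, Eu(K)-anti-GST donor, streptavidin-D2 acceptor, ex 340, em 617/671 nm / Read-out basis: percent loss of FRET ratio relative to control wells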
Rev-erbA mod = Rev-erb alpha (human) modulation. activity, % at 10 µM. 370,000 compounds, 0.79% hits. P20393. Rev-erbα–FITC-DNA binding, fluorescence polarization, 90 min. AID 1259318;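 active = activity above about 14%, limit read from the data; passing the limit was not always enough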;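 also: 0% = DMSO wells with 35 nM protein and 100% = DMSO wells with 750 nM protein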
NR2E3 ag-2 = human photoreceptor-specific nuclear receptor agonism; inhibition of corepressor binding, % at 3.98 µM; Q9Y5X4; 360,000 compounds, 0.35% hits; CHO-S Gal4-NCOR/VP16-NR2E3 two-hybrid, luciferase;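 active = inhibition above the mean of all tested compounds plus 3 SD, cut at about 70% in these data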;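 also: 0% = DMSO with NR2E3 transfected cells and 100% = cells lacking NR2E3 construct; higher means lower luciferase signal from less NR2E3 corepressor binding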
VLA-4 inh = inhibition in a human VLA-4 binding assay | VLA-4 expressing cells, ligand binding flow cytometry | P13612 | inhibition, % (about 7 µM as worked out from the volumes in the protocol) | 330,000 compounds, 0.2% hits; in the data active = inhibition above about 50%
Rev-erbA confirm = Rev-erb alpha (human) modulation, hit confirmation | shares compounds with Rev-erbA mod | AID 1259319 | activation, % at 25 µM | Rev-erb alpha FITC-DNA binding, fluorescence polarization, 90 min | 3,000 compounds, 61% hits;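 active = activation at or above a set limit, or at least 3 SD above the negative control mean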;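 also: 0% = 35 nM protein with DMSO and 100% = 750 nM protein high control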
RORg counter = affects RORgamma DNA binding in a Rev-erb alpha counter-screen. purified RORgamma protein-FITC-DNA binding, fluorescence polarization. 910 compounds, 8% hits. IC50, µM. shares compounds with Rev-erbA mod;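 active = Compounds whose fitted half-maximal concentration for disrupting protein-DNA binding is below 10 micromolar; the record names Rev-erb in its text, so the target is in doubt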
The depositor's hits bear a star; i = inactive; . = no result shown.

SMILES	PG9 binder	NR2E3 ag-1	Rev-erbA mod	NR2E3 ag-2	VLA-4 inh	Rev-erbA confirm	others
COc1cc(NC(=S)N2CCN(C)CC2)cc(OC)c1	-2	5	12	-20	14	.
COc1cc(C(=O)Nc2ccc(Oc3ncnc4sc(-c5ccccc5)cc34)cc2)cc(OC)c1OC	7	0	30*	-8	-5	-9
COc1ccc(C)cc1NC(=O)COC(=O)C1COc2ccccc2O1 (stereo not drawn)	-2	.	0	-6	16	.
Cc1c(N(C)S(=O)(=O)c2cccc(C(=O)NCc3cccnc3)c2)c(=O)n(-c2ccccc2)n1C	-1	.	-2	-32	.	.
CC(=O)c1cc(-c2ccc(-c3ccccc3)c(F)c2)c(=O)n2c1CCC2	.	.	-2	.	.	.
C=CCN1C(=O)[C@@H](CC(=O)N2CCOCC2)[C@]2(C(=O)OCC)CCCCC/C=C/12	.	.	0	.	.	.
O=c1oc2c3c4c(cc2c(C(F)(F)F)c1CCN1CCOCC1)CCCN4CCC3	-2	0	52*	6	-151	63*	RORg counter=>40
Cc1c(NC(=O)c2ccco2)c(=O)n(-c2ccccc2)n1C	1	0	-3	-13	-4	.
Cn1cc(/C=C2\SC(=O)NC2=S)c2ccccc21	-9	3	27*	-27	-46	17
COc1cc(C(=O)NCCC2=CCCCC2)ccc1OCc1c(C)noc1C	-2	-5	8	0	2	.
CSc1nc(-c2ccc(C)cc2)nc(N)c1C#N	2	0	31*	-5	0	8
COc1ccccc1C(=O)Nc1ccc(Oc2ncnc3sc(-c4ccccc4)cc23)cc1	1	-2	46*	3	27	21*
O=C(NCc1cccs1)c1cccc(N2CCCC2=O)c1	-1	1	1	-25	6	.
c1ccc(SCc2nc(-c3cccnc3)no2)cc1	0	0	10	-93	7	.
CC1(Cc2ccccc2Cl)C(=O)Nc2ccc(OC(F)(F)F)cc21 (stereo not drawn)	0	.	36*	-18	.	45*	RORg counter=>40
CCN(CC)C(=O)CSC1=C(C#N)C(c2cccs2)C=C(C)N1 (stereo not drawn)	-1	0	56*	-19	-4	42*	RORg counter=>40
COc1ccccc1Cc1c(-c2cccc(Cl)c2)nc2c(C)cc(Br)cn12	2	.	22*	-5	.	11*
Cc1ccc(-c2cc(C(=O)NN=Cc3cccc(Oc4ccccc4)c3)[nH]n2)cc1C	.	.	1	.	.	.
COc1ccc(CN(CC#Cc2ccc(C)cc2)C(N)=NC(=O)CCc2ccccc2)c(OC)c1	.	.	5	.	.	.
CCOc1ccc(/C=N/NC(=O)c2ccc3nc[nH]c3c2)cc1OC	0	.	3	-21	.	.
CCOc1cccc2cc(C(N)=O)c(=N)oc12	0	.	-6	-5	.	.
O=C(NCCc1ccccc1)c1ccc2c(c1)S(=O)(=O)c1cc(Cl)ccc1C2=O	-3	-1	68*	14	0	63*	RORg counter=>40
CCC(=O)N=c1sc2c(OC)ccc(OC)c2n1C	0	3	47*	-27	-6	30*	RORg counter=>40
O=C(CCSc1nnc2scc(-c3ccccc3)n12)Nc1nc(-c2ccccc2)ns1	0	-2	24*	-7	13	46*	RORg counter=>40
COc1ccc(/C=C2/SC(=O)N(CC(=O)Nc3cc(C)on3)C2=O)cc1OC	-5	-2	49*	-3	4	27*
COC(=O)[C@@]12CCCCN1[C@H](c1ccc(-c3cc(C(C)=O)cs3)cc1)[C@H]1C(=O)N(C)C(=O)[C@H]12	1	3	30*	-5	11	22*
COC(=O)c1ccc2nc(C3CCCCC3)c(Cc3ccccc3)n2c1	-1	.	4	-34	.	.

From PubChem
